Test results as given in ChEMBL document CHEMBL3596131, “Discovery of a novel trans-1,4-dioxycyclohexane GPR119 agonist series” (Bioorg Med Chem Lett, 2015).
pEC50: −log10 of the molar value. The source made the active and inactive calls. The rule behind the calls is not given here.

Experiments:
Rattus norvegicus [1] = experiment: Antidiabetic activity in Zucker diabetic fatty rat assessed as decrease in HbA1C level at 3 mg/kg, qd administered over 4 weeks measured on day 28 post last dose relative to vehicle-treated control; format: functional; set-up: scale not given: the % may be the effect or the level left
Method in brief: (§1)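 Chronic study in ZDF rats: once-daily dosing at 1, 3 or 10 mg/kg for 4 weeks, vehicle 0.5% methylcellulose; fed glucose and body weight tracked at dosing times, HbA1c measured on day 28 relative to vehicle.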

[2] = molecular target: T1, Glucose-dependent insulinotropic receptor (Rattus norvegicus) (UniProt Q7TQN8); experiment: Agonist activity at rat GPR119 by HTRF cAMP assay relative to AR231453; format: functional
T1 sequence (whole entry): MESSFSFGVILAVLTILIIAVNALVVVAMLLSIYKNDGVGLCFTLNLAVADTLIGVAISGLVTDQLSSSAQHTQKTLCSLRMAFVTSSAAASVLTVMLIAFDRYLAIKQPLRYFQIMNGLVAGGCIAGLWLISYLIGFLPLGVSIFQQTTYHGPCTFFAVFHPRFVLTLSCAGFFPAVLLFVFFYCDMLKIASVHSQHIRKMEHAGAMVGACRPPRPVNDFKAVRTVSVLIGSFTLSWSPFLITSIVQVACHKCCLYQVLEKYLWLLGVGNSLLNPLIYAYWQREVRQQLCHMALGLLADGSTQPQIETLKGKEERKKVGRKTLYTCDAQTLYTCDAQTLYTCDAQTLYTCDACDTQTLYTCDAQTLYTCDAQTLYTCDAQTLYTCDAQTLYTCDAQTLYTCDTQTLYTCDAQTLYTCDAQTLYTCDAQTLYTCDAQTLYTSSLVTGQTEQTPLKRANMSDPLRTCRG

[3] = Cmax in Sprague-Dawley rat at 2 mg/kg, iv and po; format: ADME, organism-based; details: in vivo
Method in brief: (§2)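 Male Sprague-Dawley rats; 2 mg/kg IV and 2 mg/kg PO in 20% hp-β-CD; clearance, Vss, terminal t1/2, Cmax, AUClast and oral bioavailability derived.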

[4] = molecular target: T2, Glucose-dependent insulinotropic receptor (Mus musculus) (UniProt Q7TQP3); experiment: Agonist activity at mouse GPR119 by HTRF cAMP assay relative to AR231453; format: functional
T2 sequence (whole entry): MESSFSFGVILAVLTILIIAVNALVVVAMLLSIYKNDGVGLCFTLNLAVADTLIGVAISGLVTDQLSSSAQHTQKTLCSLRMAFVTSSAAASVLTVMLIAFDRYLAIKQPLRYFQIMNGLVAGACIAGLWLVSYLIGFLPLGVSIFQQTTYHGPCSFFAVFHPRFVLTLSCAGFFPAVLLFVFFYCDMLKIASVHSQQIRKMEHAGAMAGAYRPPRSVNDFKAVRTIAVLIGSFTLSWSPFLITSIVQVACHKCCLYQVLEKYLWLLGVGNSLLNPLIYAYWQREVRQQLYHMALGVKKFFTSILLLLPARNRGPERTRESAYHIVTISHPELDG

[5] = Clearance in Sprague-Dawley rat at 2 mg/kg, iv and po; format: ADME, organism-based; details: in vivo; method in brief: as §2
[6] = molecular target: T3, Glucose-dependent insulinotropic receptor (Homo sapiens) (UniProt Q8TDV5); experiment: Agonist activity at human GPR119 by HTRF cAMP assay relative to AR231453; format: functional
T3 sequence (whole entry): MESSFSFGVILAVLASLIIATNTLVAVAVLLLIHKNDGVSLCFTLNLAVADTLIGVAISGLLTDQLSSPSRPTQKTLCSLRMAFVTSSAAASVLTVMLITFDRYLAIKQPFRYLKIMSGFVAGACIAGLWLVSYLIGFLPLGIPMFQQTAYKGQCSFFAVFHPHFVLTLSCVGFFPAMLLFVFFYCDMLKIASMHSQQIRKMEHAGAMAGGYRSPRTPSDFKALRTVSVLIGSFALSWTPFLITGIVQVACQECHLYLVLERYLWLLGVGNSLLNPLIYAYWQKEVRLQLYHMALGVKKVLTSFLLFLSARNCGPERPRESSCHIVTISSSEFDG

Uncharacterized protein = molecular target: T4, Uncharacterized protein (Canis lupus familiaris, UniProt A0A8C0THM6); experiment: Agonist activity at canine GPR119 by HTRF cAMP assay
T4 sequence (A0A8C0THM6 whole entry): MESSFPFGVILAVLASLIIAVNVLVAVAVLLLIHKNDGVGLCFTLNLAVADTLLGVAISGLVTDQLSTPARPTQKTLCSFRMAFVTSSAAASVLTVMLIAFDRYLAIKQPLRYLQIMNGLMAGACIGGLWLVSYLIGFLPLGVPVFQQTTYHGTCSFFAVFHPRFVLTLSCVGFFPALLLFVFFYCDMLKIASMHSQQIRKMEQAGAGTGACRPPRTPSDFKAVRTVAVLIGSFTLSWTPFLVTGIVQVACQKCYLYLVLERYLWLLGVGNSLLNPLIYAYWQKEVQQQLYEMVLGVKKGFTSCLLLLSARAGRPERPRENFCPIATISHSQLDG

[7] = Drug uptake in Sprague-Dawley rat brain at 2 mg/kg, po measured at 2 hrs; format: ADME, organism-based; details: read-out: Drug uptake
Method in brief: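 Abbreviated CNS study in male SD rats given 2 mg/kg orally in 20% hp-β-CD; brain (ng/g) and plasma (ng/mL) levels sampled at 2 h post-dose, brain/plasma ratio calculated.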

Macaca mulatta = species on record: Macaca mulatta; experiment: Agonist activity at monkey GPR119 by HTRF cAMP assay relative to AR231453
[8] = Terminal half life in Sprague-Dawley rat at 2 mg/kg, iv and po; format: ADME, organism-based; details: in vivo, read-out: beta t1/2 (converted); method in brief: as §2
[9] = Plasma protein binding in human; format: ADME, cell-free; details: read-out: PPB (converted)
[10] = Half life in mouse liver microsomes; format: ADME
[11] = molecular target: T5, Glucose-dependent insulinotropic receptor (Rattus norvegicus, UniProt Q7TQN8); experiment: Agonist activity at rat GPR119 by HTRF cAMP assay; format: functional
T5 sequence (Q7TQN8 whole entry): T1 sequence (whole entry)

[12] = Half life in rat liver microsomes; format: ADME
Mus musculus = experiment: In vivo activation of GPR119 in normoglycemic 129SVE mouse assessed as increase in GIP level in plasma at 3 to 30 mg/kg, po measured after 45 mins relative to vehicle-treated control; format: functional, organism-based
Method in brief: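 Normoglycemic male 129SVE mice dosed orally (3 and 30 mg/kg); plasma GIP measured 45 min after dosing versus vehicle-treated controls; AR231453 at 30 mg/kg as reference agonist.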

[13] = Time-dependent inhibition of CYP450 in human liver microsomes; format: ADME
[14] = Oral bioavailability in Sprague-Dawley rat at 2 mg/kg; format: ADME, organism-based; details: in vivo; method in brief: as §2
Rattus norvegicus [15] = experiment: Antidiabetic activity in Zucker diabetic fatty rat assessed as fed glucose lowering effect at 1 to 10 mg/kg, qd administered over 4 weeks measured after 2 weeks of treatment; format: functional, organism-based; method in brief: as §1
Rattus norvegicus [16] = experiment: Antidiabetic activity in Zucker diabetic fatty rat assessed as suppression of plasma glucose AUC at 3 mg/kg administered 60 mins prior to glucose challenge by OGTT relative to vehicle-treated control; format: functional
HepG2 = experiment: Cytotoxicity against human HepG2 cells; format: cell-based
Cytochrome P450 3A4 = Cytochrome P450 3A4 (Homo sapiens, UniProt P08684); experiment: Inhibition of CYP3A4 in human liver microsomes; format: ADME
Cytochrome P450 3A4, sequence (P08684 whole entry): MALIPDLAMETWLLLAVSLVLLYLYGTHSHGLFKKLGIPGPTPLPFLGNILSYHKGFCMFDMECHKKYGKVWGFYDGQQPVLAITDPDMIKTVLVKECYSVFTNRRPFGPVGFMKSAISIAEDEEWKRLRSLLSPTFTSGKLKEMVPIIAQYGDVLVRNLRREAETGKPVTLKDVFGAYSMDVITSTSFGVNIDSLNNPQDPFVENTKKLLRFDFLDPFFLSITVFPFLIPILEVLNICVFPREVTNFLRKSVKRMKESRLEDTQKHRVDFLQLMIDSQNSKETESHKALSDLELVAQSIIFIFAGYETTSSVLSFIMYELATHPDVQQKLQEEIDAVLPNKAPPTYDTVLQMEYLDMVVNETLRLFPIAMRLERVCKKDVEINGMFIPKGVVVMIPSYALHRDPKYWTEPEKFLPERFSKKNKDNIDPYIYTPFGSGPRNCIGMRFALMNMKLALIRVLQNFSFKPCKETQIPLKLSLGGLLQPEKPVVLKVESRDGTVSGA

Rattus norvegicus [17] = experiment: Antidiabetic activity in Zucker diabetic fatty rat assessed as suppression of plasma glucose AUC administered 60 mins prior to glucose challenge by OGTT; format: functional, organism-based
[18] = Plasma protein binding in rat; format: ADME, cell-free; details: read-out: PPB (converted)

Emax [2]: 120% | Cmax [3]: 0.77 µg/mL | Emax [4]: 130% | clearance [5]: 0.4 L/h/kg | Emax [6]: 106% | pEC50 (Uncharacterized protein): 8.21 | concentration at 2 h [7]: 820 ng/g | Emax (Macaca mulatta): 73% | half-life [8]: 6.45 h | fraction unbound [9]: 0.025 | half-life [10]: > 1 h | pEC50 [11]: 7.54 | half-life [12]: > 1 h | TDI [13]: Not Active | bioavailability [14]: 100% | INH (Cytochrome P450 3A4): > 50 µM | fraction unbound [18]: 0.04
Compound: C[C@@H](OC(=O)N1CCC(O[C@H]2CC[C@H](Oc3cnc(S(C)(=O)=O)cn3)CC2)CC1)C(F)(F)F
Activity (Rattus norvegicus [1]): 1.85% | Activity (Mus musculus): Active | Activity (Rattus norvegicus [15]): Active | Activity (Rattus norvegicus [16]): 43% | Activity (HepG2): Non-toxic | Activity (Rattus norvegicus [17]): Dose-dependent effect
